From ChEMBL document CHEMBL1139476, “Radioiodinated flavones for in vivo imaging of beta-amyloid plaques in the brain” (J Med Chem, 2005)

Experiments:
Kidney [1] = assay: Biodistribution in ddY mouse kidney at 2 uCi, iv after 2 mins; format: ADME, organism-based; conditions: in vivo
Method in brief: (§1)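 Normal mice given the 125I-labelled flavone intravenously; killed at each time point postinjection, organs removed, weighed and counted in a γ counter. Radioactivity expressed as % injected dose per gram tissue; mean (SD) of three to five animals per interval.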

Heart [2] = assay: Biodistribution in ddY mouse heart at 2 uCi, iv after 30 mins; format: ADME, organism-based; conditions: in vivo, 0.5 h; method in brief: as §1
Stomach [3] = assay: Biodistribution per organ in ddY mouse stomach at 2 uCi, iv after 60 mins; format: ADME, organism-based; conditions: in vivo, 1 h
Method in brief: (§2)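 Normal mice injected intravenously with the 125I-labelled flavone; killed at each time point, stomach removed and counted in a γ counter. Value given as % injected dose per whole organ; mean (SD) of three to five animals per interval.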

Spleen [4] = assay: Biodistribution in ddY mouse spleen at 2 uCi, iv after 60 mins; format: ADME, organism-based; conditions: in vivo, 1 h; method in brief: as §1
Blood [5] = assay: Biodistribution in ddY mouse blood at 2 uCi, iv after 2 mins; format: ADME, organism-based; conditions: in vivo; method in brief: as §1
Spleen [6] = assay: Biodistribution in ddY mouse spleen at 2 uCi, iv after 10 mins; format: ADME, organism-based; conditions: in vivo; method in brief: as §1
Spleen [7] = assay: Biodistribution in ddY mouse spleen at 2 uCi, iv after 30 mins; format: ADME, organism-based; conditions: in vivo, 0.5 h; method in brief: as §1
Heart [8] = assay: Biodistribution in ddY mouse heart at 2 uCi, iv after 2 mins; format: ADME, organism-based; conditions: in vivo; method in brief: as §1
Intestine [9] = assay: Biodistribution in ddY mouse intestine at 2 uCi, iv after 2 mins; format: ADME, organism-based; conditions: in vivo; method in brief: as §1
Kidney [10] = assay: Biodistribution in ddY mouse kidney at 2 uCi, iv after 30 mins; format: ADME, organism-based; conditions: in vivo, 0.5 h; method in brief: as §1
Blood [11] = assay: Biodistribution in ddY mouse blood at 2 uCi, iv after 60 mins; format: ADME, organism-based; conditions: in vivo, 1 h; method in brief: as §1
Heart [12] = assay: Biodistribution in ddY mouse heart at 2 uCi, iv after 60 mins; format: ADME, organism-based; conditions: in vivo, 1 h; method in brief: as §1
Intestine [13] = assay: Biodistribution in ddY mouse intestine at 2 uCi, iv after 60 mins; format: ADME, organism-based; conditions: in vivo, 1 h; method in brief: as §1
Blood [14] = assay: Biodistribution in ddY mouse blood at 2 uCi, iv after 30 mins; format: ADME, organism-based; conditions: in vivo, 0.5 h; method in brief: as §1
Liver [15] = assay: Biodistribution in ddY mouse liver at 2 uCi, iv after 10 mins; format: ADME, organism-based; conditions: in vivo; method in brief: as §1
Brain [16] = assay: Biodistribution in ddY mouse brain at 2 uCi, iv after 60 mins; format: ADME, organism-based; conditions: in vivo, 1 h; method in brief: as §1
Brain [17] = assay: Biodistribution in ddY mouse brain at 2 uCi, iv after 2 mins; format: ADME, organism-based; conditions: in vivo; method in brief: as §1
Kidney [18] = assay: Biodistribution in ddY mouse kidney at 2 uCi, iv after 60 mins; format: ADME, organism-based; conditions: in vivo, 1 h; method in brief: as §1
Brain [19] = assay: Biodistribution in ddY mouse brain at 2 uCi, iv after 30 mins; format: ADME, organism-based; conditions: in vivo, 0.5 h; method in brief: as §1
[20] = Partition coefficient, log P at pH 7.4; format: physicochemical; conditions: octanol/water
Method in brief: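 Radioiodinated tracer shaken 3 min at room temperature in 1-octanol and 0.1 M phosphate buffer pH 7.4, centrifuged 5 min. Equal aliquots of each layer counted; ratio of octanol to buffer counts, with octanol layer repartitioned until values were consistent. Triplicate, repeated three times; mean (SD) of three experiments.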

Brain [21] = assay: Biodistribution in ddY mouse brain at 2 uCi, iv after 10 mins; format: ADME, organism-based; conditions: in vivo; method in brief: as §1
Stomach [22] = assay: Biodistribution per organ in ddY mouse stomach at 2 uCi, iv after 10 mins; format: ADME, organism-based; conditions: in vivo; method in brief: as §2
Stomach [23] = assay: Biodistribution per organ in ddY mouse stomach at 2 uCi, iv after 2 mins; format: ADME, organism-based; conditions: in vivo; method in brief: as §2
Blood [24] = assay: Biodistribution in ddY mouse blood at 2 uCi, iv after 10 mins; format: ADME, organism-based; conditions: in vivo; method in brief: as §1
Spleen [25] = assay: Biodistribution in ddY mouse spleen at 2 uCi, iv after 2 mins; format: ADME, organism-based; conditions: in vivo; method in brief: as §1
Kidney [26] = assay: Biodistribution in ddY mouse kidney at 2 uCi, iv after 10 mins; format: ADME, organism-based; conditions: in vivo; method in brief: as §1
Liver [27] = assay: Biodistribution in ddY mouse liver at 2 uCi, iv after 30 mins; format: ADME, organism-based; conditions: in vivo, 0.5 h; method in brief: as §1
Liver [28] = assay: Biodistribution in ddY mouse liver at 2 uCi, iv after 60 mins; format: ADME, organism-based; conditions: in vivo, 1 h; method in brief: as §1
Liver [29] = assay: Biodistribution in ddY mouse liver at 2 uCi, iv after 2 mins; format: ADME, organism-based; conditions: in vivo; method in brief: as §1
Intestine [30] = assay: Biodistribution in ddY mouse intestine at 2 uCi, iv after 30 mins; format: ADME, organism-based; conditions: in vivo, 0.5 h; method in brief: as §1
Heart [31] = assay: Biodistribution in ddY mouse heart at 2 uCi, iv after 10 mins; format: ADME, organism-based; conditions: in vivo; method in brief: as §1
Stomach [32] = assay: Biodistribution per organ in ddY mouse stomach at 2 uCi, iv after 30 mins; format: ADME, organism-based; conditions: in vivo, 0.5 h; method in brief: as §2
Intestine [33] = assay: Biodistribution in ddY mouse intestine at 2 uCi, iv after 10 mins; format: ADME, organism-based; conditions: in vivo; method in brief: as §1
[34] = biological target: T1, Amyloid-beta precursor protein (Homo sapiens, UniProt P05067); assay: Displacement of [125I]6-iodo-4'-dimethyaminofl avone from beta amyloid (1-42) protein aggregates
[35] = biological target: T1, Amyloid-beta precursor protein; assay: Displacement of [125I]6-iodo-4'-dimethyaminofl avone from beta amyloid (1-40) protein aggregates

T1 sequence (P05067 whole entry): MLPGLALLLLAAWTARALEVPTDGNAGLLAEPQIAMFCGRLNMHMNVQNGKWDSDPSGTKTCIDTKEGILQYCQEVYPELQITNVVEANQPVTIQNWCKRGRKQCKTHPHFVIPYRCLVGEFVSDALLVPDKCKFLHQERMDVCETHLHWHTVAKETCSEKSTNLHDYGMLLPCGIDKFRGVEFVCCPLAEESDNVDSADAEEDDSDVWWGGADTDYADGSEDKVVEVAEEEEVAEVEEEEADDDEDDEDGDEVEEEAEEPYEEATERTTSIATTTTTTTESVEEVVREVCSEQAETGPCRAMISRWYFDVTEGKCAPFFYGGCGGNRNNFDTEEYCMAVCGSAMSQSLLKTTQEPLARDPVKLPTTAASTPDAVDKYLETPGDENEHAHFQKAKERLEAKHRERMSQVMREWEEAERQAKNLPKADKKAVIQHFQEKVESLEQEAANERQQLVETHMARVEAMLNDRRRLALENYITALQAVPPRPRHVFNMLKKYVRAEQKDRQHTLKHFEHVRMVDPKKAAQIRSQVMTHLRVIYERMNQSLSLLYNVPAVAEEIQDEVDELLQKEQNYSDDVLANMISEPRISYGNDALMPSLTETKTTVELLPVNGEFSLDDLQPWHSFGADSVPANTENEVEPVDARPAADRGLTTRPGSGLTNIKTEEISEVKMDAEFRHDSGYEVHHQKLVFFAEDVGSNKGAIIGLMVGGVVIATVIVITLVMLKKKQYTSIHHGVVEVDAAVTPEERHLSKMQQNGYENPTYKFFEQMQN

Row | SMILES | Drug uptake (Kidney [1]) [% ID/g] | Drug uptake (Heart [2]) [% ID/g] | Drug uptake (Stomach [3]) [% ID/organ] | Drug uptake (Spleen [4]) [% ID/g] | Drug uptake (Blood [5]) [% ID/g] | Drug uptake (Spleen [6]) [% ID/g] | Drug uptake (Spleen [7]) [% ID/g] | Drug uptake (Heart [8]) [% ID/g] | Drug uptake (Intestine [9]) [% ID/g] | Drug uptake (Kidney [10]) [% ID/g] | Drug uptake (Blood [11]) [% ID/g] | Drug uptake (Heart [12]) [% ID/g] | Drug uptake (Intestine [13]) [% ID/g] | Drug uptake (Blood [14]) [% ID/g] | Drug uptake (Liver [15]) [% ID/g] | Drug uptake (Brain [16]) [% ID/g] | Drug uptake (Brain [17]) [% ID/g] | Drug uptake (Kidney [18]) [% ID/g] | Drug uptake (Brain [19]) [% ID/g] | logD [20] | also measured
1 | CN(C)c1ccc(-c2cc(=O)c3cc([125I])ccc3o2)cc1 | 8.33 | 1.69 | 1.06 | 1.18 | 1.87 | 1.92 | 1.58 | 5.63 | 2.24 | 3.4 | 1.15 | 1.07 | 18.64 | 1.2 | 21.85 | 0.99 | 3.22 | 2.32 | 1.89 | 2.69 | Drug uptake (Brain [21]): 3.61 % ID/g; Drug uptake (Stomach [22]): 0.63 % ID/organ; Drug uptake (Stomach [23]): 0.73 % ID/organ; Drug uptake (Blood [24]): 1.07 % ID/g; Drug uptake (Spleen [25]): 2.72 % ID/g; Drug uptake (Kidney [26]): 4.31 % ID/g; Drug uptake (Liver [27]): 15.71 % ID/g; Drug uptake (Liver [28]): 12.4 % ID/g; Drug uptake (Liver [29]): 15.41 % ID/g; Drug uptake (Intestine [30]): 12.97 % ID/g; Drug uptake (Heart [31]): 2.47 % ID/g; Drug uptake (Stomach [32]): 1.17 % ID/organ; Drug uptake (Intestine [33]): 6.56 % ID/g
2 | Nc1c(/N=N/c2ccc(-c3ccc(/N=N/c4cc(S(=O)(=O)O)c5ccccc5c4N)cc3)cc2)cc(S(=O)(=O)O)c2ccccc12 [CONGO RED] | – | – | – | – | – | – | – | – | – | – | – | – | – | – | – | – | – | – | – | – | Ki [34]: > 1000 nM; Ki [35]: > 1000 nM

The next lines start with results.

Row | Drug uptake (Kidney [1]) [% ID/g] | Drug uptake (Heart [2]) [% ID/g] | Drug uptake (Stomach [3]) [% ID/organ] | Drug uptake (Spleen [4]) [% ID/g] | Drug uptake (Blood [5]) [% ID/g] | Drug uptake (Spleen [6]) [% ID/g] | Drug uptake (Spleen [7]) [% ID/g] | Drug uptake (Heart [8]) [% ID/g] | Drug uptake (Intestine [9]) [% ID/g] | Drug uptake (Kidney [10]) [% ID/g] | Drug uptake (Blood [11]) [% ID/g] | Drug uptake (Heart [12]) [% ID/g] | Drug uptake (Intestine [13]) [% ID/g] | Drug uptake (Blood [14]) [% ID/g] | Drug uptake (Liver [15]) [% ID/g] | Drug uptake (Brain [16]) [% ID/g] | Drug uptake (Brain [17]) [% ID/g] | Drug uptake (Kidney [18]) [% ID/g] | Drug uptake (Brain [19]) [% ID/g] | logD [20] | SMILES | also measured
3 | 7.99 | 0.84 | 0.31 | 3.67 | 1.87 | 1.38 | 0.55 | 4.98 | 3.52 | 4.51 | 0.23 | 0.47 | 30.05 | 0.4 | 9.01 | 0.17 | 4 | 1.46 | 0.51 | 2.41 | COc1ccc(-c2cc(=O)c3cc([125I])ccc3o2)cc1 | Drug uptake (Brain [21]): 2.36 % ID/g; Drug uptake (Stomach [22]): 0.45 % ID/organ; Drug uptake (Stomach [23]): 0.68 % ID/organ; Drug uptake (Blood [24]): 1.19 % ID/g; Drug uptake (Spleen [25]): 2.7 % ID/g; Drug uptake (Kidney [26]): 6.3 % ID/g; Drug uptake (Liver [27]): 3.75 % ID/g; Drug uptake (Liver [28]): 1.88 % ID/g; Drug uptake (Liver [29]): 8.96 % ID/g; Drug uptake (Intestine [30]): 22.51 % ID/g; Drug uptake (Heart [31]): 2.25 % ID/g; Drug uptake (Stomach [32]): 0.55 % ID/organ; Drug uptake (Intestine [33]): 14.39 % ID/g
4 | 8.13 | 1.67 | 1.8 | 1.52 | 1.89 | 2.31 | 1.76 | 4.87 | 3.1 | 3.85 | 1.5 | 1.28 | 21.48 | 1.34 | 25.28 | 1.19 | 4.12 | 3.05 | 1.84 | 2.15 | CNc1ccc(-c2cc(=O)c3cc([125I])ccc3o2)cc1 | Drug uptake (Brain [21]): 3.68 % ID/g; Drug uptake (Stomach [22]): 0.87 % ID/organ; Drug uptake (Stomach [23]): 0.78 % ID/organ; Drug uptake (Blood [24]): 1.39 % ID/g; Drug uptake (Spleen [25]): 2.57 % ID/g; Drug uptake (Kidney [26]): 5.21 % ID/g; Drug uptake (Liver [27]): 18.61 % ID/g; Drug uptake (Liver [28]): 15.14 % ID/g; Drug uptake (Liver [29]): 16.28 % ID/g; Drug uptake (Intestine [30]): 12.84 % ID/g; Drug uptake (Heart [31]): 2.66 % ID/g; Drug uptake (Stomach [32]): 1.44 % ID/organ; Drug uptake (Intestine [33]): 7.91 % ID/g
5 | 14.79 | 0.53 | 0.81 | 0.17 | 2.77 | 1.55 | 0.56 | 5.51 | 3.12 | 6.45 | 0.2 | 0.12 | 27.28 | 0.66 | 8.24 | 0.08 | 3.31 | 1.66 | 0.52 | 1.92 | O=c1cc(-c2ccc(O)cc2)oc2ccc([125I])cc12 | Drug uptake (Brain [21]): 1.9 % ID/g; Drug uptake (Stomach [22]): 0.59 % ID/organ; Drug uptake (Stomach [23]): 0.89 % ID/organ; Drug uptake (Blood [24]): 1.58 % ID/g; Drug uptake (Spleen [25]): 3.92 % ID/g; Drug uptake (Kidney [26]): 15.11 % ID/g; Drug uptake (Liver [27]): 6.8 % ID/g; Drug uptake (Liver [28]): 4.78 % ID/g; Drug uptake (Liver [29]): 9.77 % ID/g; Drug uptake (Intestine [30]): 22.01 % ID/g; Drug uptake (Heart [31]): 1.6 % ID/g; Drug uptake (Stomach [32]): 1.56 % ID/organ; Drug uptake (Intestine [33]): 11.26 % ID/g
